Bioassay records as filed in PubChem.
An excerpt weighted towards active compounds, which were near 4.1% of everything screened.
ATG4B inh: ATG4B (human) cysteine protease inhibition; actives 0.51% (n = 340,000); Q9Y4P1; ATG4B cleavage of LC3-PLA2, NBD-HPC fluorescence, 1 h; inhibition, % at 8.33 µM; in the data active = inhibition above about 40%
MC4R antagonist: antagonists of human melanocortin 4 receptor (MC4R); actives 0.48% (n = 360,000); inhibition, % at 6.5 µM; MC4R-expressing cells, MTII-stimulated cAMP, LANCE TR-FRET; P32245;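 active = inhibition above its plate's cutoff, the mean of tested wells on that plate plus 3 SD, cut at about 29% in these data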;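 also: 0% = Melanotan II alone and 100% = Melanotan II plus saturating MCL0020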
Target sequence (P32245 whole entry, looked up): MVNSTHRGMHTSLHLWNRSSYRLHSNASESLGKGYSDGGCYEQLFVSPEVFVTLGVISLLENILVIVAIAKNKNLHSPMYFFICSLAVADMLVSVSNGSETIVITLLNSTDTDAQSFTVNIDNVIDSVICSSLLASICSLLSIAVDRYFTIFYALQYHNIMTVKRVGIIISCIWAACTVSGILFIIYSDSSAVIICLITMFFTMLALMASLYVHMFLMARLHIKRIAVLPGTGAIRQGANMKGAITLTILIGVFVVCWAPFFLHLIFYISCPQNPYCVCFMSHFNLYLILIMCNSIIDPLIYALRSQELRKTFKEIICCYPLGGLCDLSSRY
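Material: human MC4R-expressing U2OS cells. Probe or stimulus: Melanotan II challenge. Dosing: 6.5 µM single dose. Times: 30-min compound, 1-h challenge, 1-h detection, room temperature. Technique: TR-FRET with Eu-cAMP and labeled anti-cAMP, 671 nm. Replication: singlicate.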
SMARCA2 activ: increases SMARCA2 function in MMTV reporter cells; MG213 cells, MMTV-luciferase reporter, dexamethasone, overnight; activation, % at 9.1 µM; actives 1% (n = 370,000); in the data active = activation above about 7.8%;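 also: 0% = vehicle wells and 100% = reference activator wells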
MPTP inh: inhibitors of mitochondrial permeability transition pore. AID 602449. inhibition, % at 10 µM. actives 1.4% (n = 360,000). isolated mouse mitochondria, Ca2+ swelling absorbance, 30 min;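 active = inhibition of 50% or more, scaled per plate between neutral and stimulator controls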;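 also: 0% = DMSO wells given calcium and 100% = 1 mM EGTA wells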
MC4R ag barr: activates human MC4R beta-arrestin recruitment. P32245. U2OS MC4R beta-arrestin complementation, luminescence; percent of melanotan II response, DMSO zero. activation, % at 8.9 µM. actives 0.98% (n = 360,000). AID 540308;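 active = activation above a per-plate cutoff, the mean activation of sample wells on that plate plus 3 SD, cut at about 8% in these data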
U2OS cAMP counter: nonselective cAMP signaling inhibitor, MC4R antagonist counter-screen; shares compounds with MC4R antagonist; parental U2OS, forskolin cAMP, LANCE TR-FRET; inhibition, % at 6.5 µM; actives 26% (n = 1,600); AID 602193;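 active = mean inhibition over triplicates above the low-control well mean plus 3 SD, set per campaign, cut at about 13% in these data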;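 also: signal is single emission at 671 nm which falls as cellular cAMP rises; 0% = forskolin-stimulated wells and 100% = buffer without forskolin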
MC4R cAMP antag: human MC4R cAMP antagonism confirmation | shares compounds with MC4R antagonist | MC4R-expressing cells, MTII-stimulated cAMP, TR-FRET | inhibition, % at 6.5 µM | actives 27% (n = 1,600) | AID 602195; in the data active = inhibition above about 29%;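 also: 0% = agonist stimulated wells alone and 100% = agonist stimulated wells plus saturating reference antagonist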
Starred values were filed as active, the others as inactive.

What do the screens show for `Cc1c(/C=N/Nc2nc3ccccc3[nH]2)c2ccccc2n1C`?
ATG4B inh: -34.3; MC4R antagonist: 2.2; SMARCA2 activ: -2.7; MPTP inh: 0.8; MC4R ag barr: 0.9

What do the screens show for `COc1ccc(OC)c2[nH]c(=O)c(CCNS(=O)(=O)c3ccc(F)cc3)cc12`?
ATG4B inh: -6.9; MC4R antagonist: 32.7*; SMARCA2 activ: -1.1; MPTP inh: 0.1; MC4R ag barr: 2.8; U2OS cAMP counter: 0.7; MC4R cAMP antag: -1.9

What do the screens show for `COC(=O)c1ccc2nc(-c3ccco3)c(Cc3ccsc3)n2c1`?
SMARCA2 activ: -4.2

How did O=C(NCc1ccc2c(c1)OCO2)c1nc(Cn2ccc([N+](=O)[O-])n2)no1 do in these assays?
ATG4B inh: 2.9; MC4R antagonist: 31.4*; SMARCA2 activ: -1.0; MPTP inh: -1.0; MC4R ag barr: -0.9; U2OS cAMP counter: -1.8; MC4R cAMP antag: -7.0

How did O=C(O)CCCN1C(=O)/C(=C\c2ccccc2OCc2ccccc2)SC1=S do in these assays?
ATG4B inh: 36.4; MC4R antagonist: 10.0; SMARCA2 activ: -2.4; MPTP inh: 3.2; MC4R ag barr: -0.3

Results for Cc1ccccc1C(=O)NC1CCCCN(Cc2cccc(F)c2)C1=O (stereo not given) ?
SMARCA2 activ: -1.5

How did Cc1ccc(OCc2nnc(SCC(=O)O)n2-c2ccccc2)cc1 do in these assays?
ATG4B inh: -3.0; MC4R antagonist: 6.7; SMARCA2 activ: -4.0; MPTP inh: 0.8; MC4R ag barr: -2.6

Results for Cc1cc(C(=O)O)ccc1-c1ccc(/C=C2\NC(=O)N(Cc3ccccc3Cl)C2=O)o1 ?
ATG4B inh: 15.0; MC4R antagonist: 36.9*; MPTP inh: 0.4; MC4R ag barr: 1.3; U2OS cAMP counter: 1.8; MC4R cAMP antag: -3.3

What do the screens show for `c1ccc(COc2ccc(-c3cc4nc(NCCN5CCOCC5)ccn4n3)cc2)cc1`?
MC4R antagonist: 33.4*; SMARCA2 activ: 0.3; MPTP inh: 2.0; MC4R ag barr: 2.0; U2OS cAMP counter: 3.2; MC4R cAMP antag: 20.0

How did O=C(Nc1cc(Cl)ccc1-n1cncn1)c1cc(F)c(F)c(F)c1F do in these assays?
ATG4B inh: 3.5; MC4R antagonist: 30.6*; SMARCA2 activ: 1.2; MPTP inh: -0.6; MC4R ag barr: 1.5; U2OS cAMP counter: 24.1*; MC4R cAMP antag: 50.4*

Results for COc1ccc(COc2cc(-c3cccc(OC)c3)nc3ccc(NC(=O)c4cccnc4)cc23)cc1 ?
ATG4B inh: -26.9; MC4R antagonist: 33.1*; SMARCA2 activ: 0.8; MPTP inh: -0.6; MC4R ag barr: -2.1; U2OS cAMP counter: 2.1; MC4R cAMP antag: 12.6

How did O=C(CCc1ccccc1)N[C@H]1[C@H](OC(=O)c2cnccn2)CCC[C@]12C(=O)N(Cc1ccccc1)c1ccccc12 do in these assays?
SMARCA2 activ: 0.9

Results for COC(=O)[C@]12C[C@H](CC(=O)N3CCCC3)C(=O)N(CCC3=CCCCC3)C1=C[C@H](C(C)C)O[C@@H]2C1CC1 ?
SMARCA2 activ: -5.2

How did Cc1ccc(C)c(N(CC(=O)NC2CCCC2)C(=O)c2cc3cc4cccc(C)c4nc3s2)c1 do in these assays?
ATG4B inh: -6.9; MC4R antagonist: 12.3; SMARCA2 activ: -1.3; MPTP inh: 2.8; MC4R ag barr: -1.5

What do the screens show for `COc1cc(/C=c2\sc3n(c2=O)CCCN=3)ccc1O`?
ATG4B inh: -12.5; MC4R antagonist: -10.7; SMARCA2 activ: 4.0; MPTP inh: -0.9; MC4R ag barr: -1.4

What do the screens show for `CCOC(=O)[C@@]12CN(C(=O)OC(C)(C)C)CC=C1N(Cc1ccc(OC)cc1)C(=O)[C@H]2CC(=O)NCCCOC`?
SMARCA2 activ: -0.1

Results for COc1cc(C(=O)NCC(=O)N/N=C\C(C)=C/c2ccccc2)cc(OC)c1OC ?
ATG4B inh: -6.7; MC4R antagonist: 30.5*; SMARCA2 activ: 1.2; MPTP inh: 0.9; MC4R ag barr: -0.3; U2OS cAMP counter: -1.3; MC4R cAMP antag: -4.3

Results for COc1cc(NC(=O)c2ccc(C)cc2)ccc1NC(=O)c1cc2ccccc2o1 ?
ATG4B inh: -3.4; MC4R antagonist: -12.0; SMARCA2 activ: -0.4; MPTP inh: 1.2; MC4R ag barr: 0.6

How did CCN1Cc2nnn(Cc3ccccc3)c2-c2cc(N3CCCC3)ccc2S1(=O)=O do in these assays?
SMARCA2 activ: -2.6

What do the screens show for `COc1ccc(NC(=O)/C(Cl)=C(/Cl)S(=O)(=O)Cc2ccc(C)cc2)cn1`?
ATG4B inh: -11.7; MC4R antagonist: 40.4*; MPTP inh: 0.2; MC4R ag barr: -3.6; U2OS cAMP counter: 37.7*; MC4R cAMP antag: 37.0*

How did Cc1cccc(NC(=O)CSc2nnc(SCc3ccc(Cl)cc3)s2)c1 do in these assays?
SMARCA2 activ: -7.4

How did COC(=O)[C@H](Cc1c[nH]c2ccccc12)NC(=O)NCc1ccc(OC)cc1 do in these assays?
ATG4B inh: 2.0; MC4R antagonist: 36.8*; SMARCA2 activ: 4.7; MPTP inh: -1.8; MC4R ag barr: 1.5; U2OS cAMP counter: -4.0; MC4R cAMP antag: 1.0

Results for COc1cccc(CNC(=O)CCCn2c(=S)[nH]c3cc4c(cc3c2=O)OCO4)c1 ?
ATG4B inh: 9.2; MC4R antagonist: 13.4; SMARCA2 activ: 3.2; MPTP inh: -0.3; MC4R ag barr: -3.3

What do the screens show for `COCCCC1CCN(Cc2nc(-c3ccccc3)no2)CC1`?
ATG4B inh: -0.6; MC4R antagonist: 29.9*; SMARCA2 activ: -0.3; MPTP inh: 0.7; MC4R ag barr: 1.5; U2OS cAMP counter: -0.4; MC4R cAMP antag: -7.0

How did C=C(C)C1CC=C(C)/C(=N/NC(=O)COc2ccccc2Cl)C1 (stereo not given) do in these assays?
ATG4B inh: 7.1; MC4R antagonist: 33.5*; SMARCA2 activ: -2.4; MPTP inh: -1.5; MC4R ag barr: -0.7; U2OS cAMP counter: -2.5; MC4R cAMP antag: -9.2

How did C=CCn1c(Sc2ncc([N+](=O)[O-])s2)n[nH]c1=O do in these assays?
ATG4B inh: 1.7; MC4R antagonist: 42.9*; SMARCA2 activ: -15.6; MPTP inh: 5.3; MC4R ag barr: -2.1; U2OS cAMP counter: 29.9*; MC4R cAMP antag: 31.3*

Results for COc1ccc(-n2c(CN3CCC(C)CC3)nc3ccc([N+](=O)[O-])cc3c2=O)c(OC)c1 ?
ATG4B inh: -2.0; MC4R antagonist: 33.7*; SMARCA2 activ: 3.8; MPTP inh: 0.5; MC4R ag barr: -0.1; U2OS cAMP counter: 0.3; MC4R cAMP antag: -9.4

Results for Cc1onc(-c2c(F)cccc2Cl)c1C(=O)Nc1nnc(C(F)(F)F)s1 ?
ATG4B inh: -3.5; MC4R antagonist: 47.5*; SMARCA2 activ: -3.1; MPTP inh: 46.5; MC4R ag barr: -4.0; U2OS cAMP counter: 36.4*; MC4R cAMP antag: 74.0*

What do the screens show for `O=C(CCN1Cc2ccccc2C1)c1ccc2c(c1)OCCO2`?
ATG4B inh: -1.4; MC4R antagonist: 33.5*; SMARCA2 activ: 1.0; MPTP inh: -0.3; MC4R ag barr: -3.2; U2OS cAMP counter: 18.4*; MC4R cAMP antag: 31.2*

How did COC(=O)C1=C(C)N(C)C(=NCc2cccc(C(F)(F)F)c2)NC1c1cccc(Cl)c1 (stereo not given) do in these assays?
SMARCA2 activ: -3.7
